rRNA inh HTS – inhibits bacterial ribosomal RNA function over humanized ribosomes. E. coli WT GFP vs humanized-ribosome RFP mutants, fluorescence, 24 h; hits give low values; DMSO median 0, no signal -100. GFP signal change (wild-type ribosome), % (test concentration not listed). actives 1.6% (n = 350,000);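 active = significant combined selectivity score with lowered wild-type GFP, culture density cut under 30%, mutant RFP and density less affected; inactive = any of these conditions unmet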
DENV2 CPE rescue – protects cells from dengue virus 2 cytopathic effect. DENV2-infected cells, cytopathic effect rescue, plate reader. CPE inhibition, % at 9.99 µM. actives 1.7% (n = 350,000). AID 651640; in the data active = CPE inhibition above about 20%, passing the limit was not always enough; inconclusive = no clear call, values can overlap the other calls; tested in BHK-21 cells;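 also: 0% = median of neutral control wells and 100% = median of positive control wells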
Cneo AK release – causes C. neoformans cell lysis; adenylate kinase release luminescence, 4 h; normalised: neutral wells 0, clomiphene wells 100; lysis activity, % at 15 µM; actives 0.2% (n = 360,000); AID 651654;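 active = mean lysis activity across replicates of at least 80%, whatever share of replicates individually reach that level; inactive = mean lysis activity below 80%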
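Assay system: Cryptococcus neoformans yeast cells / Dosing: single-point compound dose / Timing: 4 h at 37 °C static, read 1 h later / Measured by: luminescence of released adenylate kinase using an AK detection reagent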
PfHsp90 set2 – reduces growth (ATP signal) of yeast expressing P. falciparum Hsp90; S. cerevisiae expressing PfHsp90, BacTiter-Glo ATP, 48 h; yeast lacking PDR1 and PDR3 efflux regulators; inhibition, % at 9.4 µM; actives 0.32% (n = 310,000);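 active = every replicate shows inhibition above about 80%, whatever the replicate mean, limit read from the data; inconclusive = mean inhibition reaches the set limit but some replicate falls short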;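 also: 0% = DMSO neutral controls and 100% = 20 µM radicicol positive controls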
MLL AF4-AF9 inh – blocks AF4 peptide binding to human AF9 | AlphaScreen, biotin-AF4 peptide binding to FLAG-AF9 | inhibition, % at 10 µM | actives 0.47% (n = 350,000);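 active = every replicate reaching a set inhibition limit, whatever the replicate mean, cut at about 25% in these data; inconclusive = mean inhibition reaches that limit but some replicates miss it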;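 also: 0% = plate neutral control median and 100% = total signal loss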
Target sequence (P42568 whole entry, looked up): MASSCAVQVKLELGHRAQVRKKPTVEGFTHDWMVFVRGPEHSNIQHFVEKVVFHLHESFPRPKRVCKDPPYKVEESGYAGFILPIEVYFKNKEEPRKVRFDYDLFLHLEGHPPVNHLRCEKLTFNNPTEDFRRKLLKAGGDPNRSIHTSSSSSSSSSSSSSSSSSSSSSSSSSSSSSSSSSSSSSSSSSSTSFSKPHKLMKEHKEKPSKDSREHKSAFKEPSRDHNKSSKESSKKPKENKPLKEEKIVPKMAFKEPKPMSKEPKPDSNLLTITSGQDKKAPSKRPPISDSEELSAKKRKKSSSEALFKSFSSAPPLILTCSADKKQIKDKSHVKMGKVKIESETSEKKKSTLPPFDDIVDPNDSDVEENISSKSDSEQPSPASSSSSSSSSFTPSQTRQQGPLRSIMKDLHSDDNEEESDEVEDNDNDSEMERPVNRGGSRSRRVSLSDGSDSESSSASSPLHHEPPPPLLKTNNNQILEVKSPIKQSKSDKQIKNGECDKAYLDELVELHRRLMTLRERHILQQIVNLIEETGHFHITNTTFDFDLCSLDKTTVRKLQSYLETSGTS
S100A4 inh HTS – inhibitors of human S100A4 binding to myosin IIA peptide. P26447. S100A4/TAMRA-MyoIIA peptide fluorescence polarization. actives 0.14% (n = 360,000). inhibition, % at 10.7 µM;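 active = mean inhibition of at least 70% across replicates, with every replicate also reaching that level; inconclusive = mean inhibition reaches 70% but some replicates fall short; inactive = mean inhibition below 70%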
Target sequence (P26447 whole entry, looked up): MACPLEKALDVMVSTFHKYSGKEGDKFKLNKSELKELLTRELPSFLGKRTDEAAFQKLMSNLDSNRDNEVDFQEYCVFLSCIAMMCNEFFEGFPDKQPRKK
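Material: S100A4 monomer protein / Buffer or medium: 50 mM HEPES pH 7.2, 10 mM CaCl2, 100 mM KCl / Times: 5 min incubation before reading / Benchmarks: neutral control DMSO, positive control TFP / Reagent: labelled myosin peptide probe, 5 nM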
* marks the source's active call; other numbers are inactive results; ? = inconclusive; / = no result given. In the library only some 3.2% were active in any assay of this set; here they are far more common.

SMILES | rRNA inh HTS | DENV2 CPE rescue | Cneo AK release | PfHsp90 set2 | MLL AF4-AF9 inh | S100A4 inh HTS
C/C(=N\NC(=S)NC1CCCCC1)c1c(F)cccc1F | -56 | -3 | 64 | -13 | 12 | -3
CC(C)CC#Cc1cnc2c(c1)C(=O)N([C@@H](C)CO)C[C@H](C)[C@@H](CN(C)C(=O)c1ccc3c(c1)OCO3)O2 | 1 | -6 | 1 | / | 6 | 7
O=C(CN1CCOCC1)NCC[C@H]1CC[C@@H](NC(=O)c2ccccc2F)[C@@H](CO)O1 | 3 | 10 | 10 | / | -4 | -5
CCC(=O)N1[C@@H](CO)[C@@H]2c3ccccc3N(C(=O)CC(F)(F)F)C[C@@H]21 | 6 | ? | -1 | / | / | 5
C[C@@H]1CN([C@@H](C)CO)C(=O)Cc2cc(NC(=O)CCCN(C)C)ccc2O[C@@H]1CN(C)Cc1ccc(Oc2ccccc2)cc1 | -56 | -14 | / | / | 28* | -1
Cc1ccc(-c2csc(N(CCCN(C)C)C(=O)c3ccco3)n2)cc1 | 6 | / | / | 2 | 22 | -17
COc1ccc2c3c(n(C)c2c1)[C@H](CO)N(C(=O)Nc1ccccc1F)CC31CN(C)C1 | 5 | 86* | / | / | 15 | /
C[C@H]1CN([C@@H](C)CO)C(=O)c2cc(NC(=O)CCCCCC(=O)Nc3ccccc3N)ccc2O[C@H]1CN(C)CC1CCCCC1 | -1 | -2 | / | / | -15 | -7
Cc1cccc(N=Nc2ccc(O)c3ncccc23)c1 | / | / | / | 101* | / | /
CO[C@H]1CN(C)C(=O)c2cc(NC(=O)c3ccccc3)ccc2OC[C@@H](C)N(C(=O)CN(C)C)C[C@H]1C | 0 | -4 | -3 | / | 0 | 3
CNC(=O)C[C@H]1CC[C@H]2[C@H](COc3ccc(NC(=O)C(C)C)cc3C(=O)N2C)O1 | 1 | 4 | -1 | / | / | /
CN(C)C(=O)c1ccc(-c2ccccc2[C@H]2[C@H](C#N)N(C(=O)C3CCCCC3)[C@H]2CO)cc1 | 2 | 28* | / | / | 0 | -20
C[C@H]1CN([C@@H](C)CO)C(=O)Cc2cc(NS(=O)(=O)c3ccc(F)cc3)ccc2O[C@H]1CN(C)S(=O)(=O)c1ccc(F)cc1 | 1 | 2 | 100* | / | -11 | 9
Fc1ccc(NC(=S)N2CCN(c3ccccn3)CC2)cc1Cl | -22* | -5 | 5 | -3 | -2 | -1
CCC(=O)N1CC2(CCN(Cc3ccncc3)CC2)c2c(n(C)c3cc(OC)ccc23)[C@@H]1CO | -3 | -9 | / | / | 0 | /
COc1ccc(NC(=O)N2CC(=O)N3[C@@H](CO)[C@@H](c4ccc(/C=C/c5ccccc5)cc4)[C@@H]3C2)cc1 | / | 4 | / | / | 3 | -4
C[C@@H]1CN([C@@H](C)CO)C(=O)c2cccc(NC(=O)Nc3ccccc3)c2O[C@@H]1CN(C)S(=O)(=O)c1ccc(Cl)cc1 | -25* | 9 | -3 | / | 1 | -3
C[C@@H]1CN([C@@H](C)CO)C(=O)c2cc(NS(=O)(=O)c3ccc(Cl)cc3)ccc2O[C@@H](C)CCCCO[C@H]1CN(C)Cc1ccc(C(=O)O)cc1 | 0 | -5 | 1 | / | 0 | 1
O=C(N/N=C/c1c(O)ccc2ccccc12)C(=O)N1CCCC1 | -3 | -1 | 1 | / | -2 | -6
Cc1ccc(S(=O)(=O)N(C)C[C@H]2OCCCC[C@H](C)Oc3ccc(NS(=O)(=O)c4c(C)noc4C)cc3C(=O)N([C@@H](C)CO)C[C@@H]2C)cc1 | -2 | 43* | -4 | / | 0 | -11
CCOC(=O)c1c(CSC(=N)N)n(-c2ccccc2)c2cc(Br)c(OC(C)=O)cc12 | -43* | 5 | / | -1 | 16 | -2
COc1ccc(NC(=O)Nc2ccc3c(c2)C(=O)N([C@@H](C)CO)C[C@@H](C)[C@@H](CN(C)S(=O)(=O)c2c(C)noc2C)OCCCC[C@@H](C)O3)cc1 | 0 | 11 | 1 | / | / | /
C[C@@H]1CN([C@@H](C)CO)S(=O)(=O)c2ccc(C3=CCCCC3)cc2O[C@H]1CN(C)Cc1cccc(C(=O)O)c1 | -5 | 9 | -4 | / | 1 | -12
CC(C)CC#Cc1ccc([C@@H]2[C@H]3CN(C(=O)Nc4ccccc4)CCCCN3[C@H]2CO)cc1 | -22 | 33* | 1 | / | 0 | -3
CS(=O)(=O)N1[C@@H]2c3ccc(-c4ccc(F)cc4)c(=O)n3C[C@H]1[C@H](CO)[C@H]2C(=O)N1CCOCC1 | 1 | 115* | 5 | / | 0 | /
SMILES | rRNA inh HTS | DENV2 CPE rescue | Cneo AK release | PfHsp90 set2 | MLL AF4-AF9 inh | S100A4 inh HTS
C[C@H](O)C#Cc1ccc([C@H]2[C@@H](CO)N3CCCCN(C(=O)c4ccc(F)cc4)C[C@@H]23)cc1 | 0 | 33* | -3 | / | -6 | 15
Cc1ccc(-n2c(Cc3cccc4ccccc34)n[nH]c2=S)c(C)c1 | -45* | 2 | / | 3 | -2 | -3
C[C@@H]1CN([C@H](C)CO)C(=O)c2cc(NS(=O)(=O)c3cccs3)ccc2O[C@@H](C)CCCCO[C@@H]1CN(C)C(=O)CCC(F)(F)F | 2 | 31* | 1 | / | / | /
O=C(N/N=C/c1cccn1-c1ccc([N+](=O)[O-])cc1)c1cccnc1 | 14 | 116* | 3 | -1 | 0 | 0
CCOc1ccc(NC(=O)COC(=O)C2CC2C)cc1 (configuration not stated) | 13 | 2 | / | 34 | 4 | -1
C[C@@H]1CN([C@@H](C)CO)C(=O)Cc2cc(NS(=O)(=O)c3cn(C)cn3)ccc2O[C@H]1CN(C)Cc1ccccc1 | 3 | 25* | -2 | / | 0 | -68
CS(=O)(=O)N1CC(=O)N2[C@H](CO)[C@H](c3ccc(C#Cc4ccc(F)cc4)cc3)[C@@H]2C1 | -1 | -3 | / | / | -3 | 3
CN(C)CC(=O)N[C@@H]1CC[C@@H](CCn2cc(C3CCCCC3)nn2)O[C@H]1CO | -2 | 24* | -4 | / | -2 | -4
C=CC[n+]1c(-c2ccc(Cl)cc2Cl)csc1Nc1ccc(NC(C)=O)cc1 | -18 | ? | / | -10 | 44* | 2
Cc1cccc(N2CC(C(=O)Nc3ccc(S(=O)(=O)N4CCOCC4)cc3)CC2=O)c1C (configuration not stated) | 1 | 1 | 2 | 6 | 3 | 0
CN1C[C@H]2[C@@H](c3ccccc31)[C@@H](CO)N2C(=O)C1CC1 | 3 | -14 | -2 | / | 1 | -4
COc1ccccc1/C=C/C=N/n1c(-c2ccncc2)n[nH]c1=S | / | / | / | 28 | / | /
CCCNC(=O)Nc1ccc2c(c1)OC[C@H](C)N(CC1CCCC1)C[C@H](C)[C@H](OC)CN(C)C2=O | 3 | -8 | -3 | / | 0 | 6
C[C@H]1CN([C@@H](C)CO)C(=O)c2cccc(NS(=O)(=O)c3cn(C)cn3)c2O[C@@H]1CN(C)C(=O)Nc1cccc2ccccc12 | 6 | 0 | -2 | / | 1 | 2
CCOC(=O)N1CCN(S(=O)(=O)c2ccc(C(=O)NNc3nc4c(C)cc(C)cc4s3)cc2)CC1 | / | -2 | 1 | / | 4 | -8
O=C(NN1C(=O)NC2(CCCCC2)C1=O)c1cc(F)cc(F)c1 | 8 | 32* | -1 | 6 | -2 | 1
C[C@@H]1CN([C@H](C)CO)C(=O)Cc2cc(NC(=O)CCCCCC(=O)Nc3ccccc3N)ccc2O[C@@H]1CN(C)Cc1ccc(C(F)(F)F)cc1 | -3 | 81* | 2 | / | 0 | -14
